Assay results from ChEMBL document CHEMBL2321800, “Design and synthesis of new bifunctional sigma-1 selective ligands with antioxidant activity” (J Med Chem, 2013).
The source made the active and inactive calls.

Columns and labels:
Rattus norvegicus [1] = species on record: Rattus norvegicus; assay: Antioxidant activity in rat brain mitochondria assessed as inhibition of Ca2+/phosphate induced mitochondrial permeability transition at 25 to 50 uM by spectrophotometry; format: functional
Method in brief: (§1)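 Mitochondria from rat liver (50 µM Ca2+) or cerebral cortex (Ficoll-purified; 100 µM Ca2+) at 1 mg protein/ml, 20 °C, in 200 mM sucrose, 10 mM HEPES pH 7.4, 5 mM succinate, 1 mM phosphate, 1.25 µM rotenone. Swelling followed as fall in apparent absorbance at 540 nm. Five runs.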

[2] = Displacement of [3H]DTG from sigma2 receptor in guinea pig brain membrane after 120 mins by liquid scintillation counting analysis; format: cell membranes, Cavia porcellus
Method in brief: (§2)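 Guinea pig brain membranes with 3 nM [3H]DTG (Kd 11 nM) plus 400 nM (+)-SKF10,047 to mask sigma1 sites. Nonspecific binding with 5 µM DTG. 50 mM Tris-HCl pH 8.0, 120 min at room temperature. Filtration, scintillation counting, Ki computed; three determinations. Ratio taken from sigma2 and sigma1 Ki values.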

Rattus norvegicus [3] = species on record: Rattus norvegicus; assay: Antioxidant activity in rat liver mitochondria assessed as inhibition of Ca2+/phosphate induced mitochondrial swelling at 25 uM by spectrophotometry; format: functional; method in brief: as §1
[4] = target: Sigma non-opioid intracellular receptor 1 (Cavia porcellus, UniProt Q60492); assay: Displacement of [3H]-(+)-pentazocine from sigma1 receptor in guinea pig brain membrane after 150 mins by liquid scintillation counting analysis; format: cell membranes
Rattus norvegicus [5] = species on record: Rattus norvegicus; assay: Antioxidant activity in rat liver mitochondria assessed as inhibition of Ca2+/phosphate induced mitochondrial swelling at 50 uM by spectrophotometry; format: functional; method in brief: as §1
Rattus norvegicus [6] = species on record: Rattus norvegicus; assay: Antioxidant activity in rat liver mitochondria assessed as restoration of Ca2+/phosphate induced sulfhydryl group oxidation at 25 to 50 uM after 15 mins by mitochondrial thiol oxidation assay; format: functional
Method in brief: (§3)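 After 15 min under swelling conditions (1 mg/ml; Ca2+ 50 µM liver, 100 µM brain; succinate/rotenone, 1 mM phosphate, 20 °C), mitochondria were pelleted and solubilized in pH 8.3 EDTA/Tris/1% SDS with DTNB. Thiols read at 412 nm and given as percent reduced SH groups. Five independent experiments; ANOVA and Student's t-test.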

Cavia porcellus = species on record: Cavia porcellus; assay: Selectivity ratio of Ki for guinea pig sigma2 receptor to Ki for guinea pig sigma1 receptor; method in brief: as §2
Rattus norvegicus [7] = assay: Reduction of (-)-U50488H-induced basal tail flick latency in Sprague-Dawley rat at 1 mg/kg, sc after 30 to 90 mins by radiant heat tail flick test; format: functional, organism-based; set-up: dose 1 mg/kg
Method in brief: (§4)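 Male Sprague-Dawley rats (180-200 g), habituated the day before; radiant heat (infrared) aimed at lower third of tail, 25±1 °C. Basal latency 3-4 s, mean of three readings at 5 min intervals; 10 s cut-off. Drugs sc; tail-flick latency read 30, 45, 60, 75 and 90 min after injection. n=8-10, mean ± SD, two-way ANOVA with Duncan post-hoc.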

Rattus norvegicus [8] = assay: Antinociceptive activity in Sprague-Dawley rat assessed as basal tail flick latency at 1 mg/kg, sc by radiant heat tail flick test; format: functional, organism-based; set-up: dose 1 mg/kg; method in brief: as §4
Rattus norvegicus [9] = species on record: Rattus norvegicus; assay: Antioxidant activity in rat brain mitochondria assessed as restoration of Ca2+/phosphate induced sulfhydryl group oxidation at 50 uM after 15 mins by mitochondrial thiol oxidation assay; format: functional; method in brief: as §3
Rattus norvegicus [10] = species on record: Rattus norvegicus; assay: Antioxidant activity in rat brain mitochondria assessed as restoration of Ca2+/phosphate induced sulfhydryl group oxidation at 3 mM after 15 mins by mitochondrial thiol oxidation assay; format: functional; method in brief: as §3
Rattus norvegicus [11] = species on record: Rattus norvegicus; assay: Antioxidant activity in rat brain mitochondria assessed as inhibition of Ca2+/phosphate induced mitochondrial swelling by spectrophotometry; format: functional
Rattus norvegicus [12] = species on record: Rattus norvegicus; assay: Antioxidant activity in rat liver mitochondria assessed as restoration of Ca2+/phosphate induced sulfhydryl group oxidation at 3 mM after 15 mins by mitochondrial thiol oxidation assay; format: functional; method in brief: as §3

Chain of Sigma non-opioid intracellular receptor 1 (Q60492 whole entry): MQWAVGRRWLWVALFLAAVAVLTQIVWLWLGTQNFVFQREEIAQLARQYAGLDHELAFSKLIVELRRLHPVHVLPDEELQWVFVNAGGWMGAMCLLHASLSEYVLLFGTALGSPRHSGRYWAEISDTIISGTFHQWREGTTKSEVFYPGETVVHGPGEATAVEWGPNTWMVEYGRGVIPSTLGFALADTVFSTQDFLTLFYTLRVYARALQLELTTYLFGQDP

Compound	Ki [2] [nM]	Ki [4] [nM]	Ratio Ki (Cavia porcellus)	other results
O=C(CCCCC1CCSS1)OC1CCN(Cc2ccccc2)CC1 (stereo not given)	2300	5.56	414	inhibition (Rattus norvegicus [1]): Active; inhibition (Rattus norvegicus [3]): Active; inhibition (Rattus norvegicus [5]): Active; Activity (Rattus norvegicus [6]): Active; Activity (Rattus norvegicus [7]): Active; Activity (Rattus norvegicus [8]): inactive; Activity (Rattus norvegicus [9]): Active
O=C(CCCCC1CCSS1)N1CCN(Cc2ccccc2)CC1 (stereo not given)	637	1.8	354	
OC[C@@H](O)[C@@H](S)CS				Activity (Rattus norvegicus [10]): Active; inhibition (Rattus norvegicus [11]): inactive; inhibition (Rattus norvegicus [5]): Active; Activity (Rattus norvegicus [12]): Active
O=C(CCCCC1CCSS1)OC1CCN(CC2CCCCC2)CC1 (stereo not given)	14	1.14	12.3	
O=C(CCCCC1CCSS1)N1CCN(C2CCCCC2)CC1 (stereo not given)	11.2	0.4	28	
Nc1ncnc2c1ncn2[C@@H]1O[C@H](COP(=O)(O)OP(=O)(O)O)[C@@H](O)[C@H]1O				inhibition (Rattus norvegicus [11]): Active; inhibition (Rattus norvegicus [5]): Active
CN1CCN(C(=O)CCCCC2CCSS2)CC1 (stereo not given)	21000	115	183	
O=C(CCCCC1CCSS1)OC1CCN(CCCc2ccccc2)CC1 (stereo not given)	101	25.7	3.9	
O=C(CCCCC1CCSS1)N1CCN(CCc2ccccc2)CC1 (stereo not given)	209	8.4	24.8	
O=C(CCCCC1CCSS1)N1CCN(CCCc2ccccc2)CC1 (stereo not given)	91.6	10	9.16	
O=C(CCCCC1CCSS1)OC1CCN(CCc2ccccc2)CC1 (stereo not given)	160	13.5	11.8	
